# Measurements from ChEMBL document CHEMBL1145774, “Synthesis and biological effects of novel 2-amino-3-naphthoylthiophenes as allosteric enhancers of the A1 adenosine receptor” (J Med Chem, 2003).
# Legend:
# [1] = target: T1, Adenosine receptor A1 (Homo sapiens) (UniProt P30542); assay: Percent change in cAMP content of CHO (Chinese hamster ovary) cells expressing human Adenosine A1 receptor at 10 uM; format: functional, cell-based
# T1 sequence (whole entry): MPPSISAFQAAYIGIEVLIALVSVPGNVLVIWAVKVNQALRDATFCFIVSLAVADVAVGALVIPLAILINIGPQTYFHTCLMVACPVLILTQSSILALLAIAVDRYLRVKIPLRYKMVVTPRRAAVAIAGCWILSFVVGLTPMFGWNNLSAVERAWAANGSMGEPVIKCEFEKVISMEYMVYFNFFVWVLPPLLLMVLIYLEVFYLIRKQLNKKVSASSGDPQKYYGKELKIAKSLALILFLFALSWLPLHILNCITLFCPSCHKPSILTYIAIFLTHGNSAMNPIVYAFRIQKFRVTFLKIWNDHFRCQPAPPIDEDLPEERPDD
# Outline: (§1)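 CHO cells stably expressing human A1 receptor (~8000 fmol/mg protein) were grown in Ham's F-12 with 10% FBS and G-418 for 48 h to confluence. HCl (50 mM final) stopped the reaction, and cAMP was measured by radioimmunoassay. Values are % change versus no-compound control, mean ± SEM of six experiments.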
# [2] = target: T1, Adenosine receptor A1 (Homo sapiens); assay: Percent change in cAMP content of CHO (Chinese hamster ovary) cells expressing human Adenosine A1 receptor at 0.01 uM; format: functional, cell-based; outline: as §1
# [3] = target: T1, Adenosine receptor A1 (Homo sapiens); assay: Percent change in cAMP content of CHO (Chinese hamster ovary) cells expressing human Adenosine A1 receptor at 1 uM; format: functional, cell-based; outline: as §1
# [4] = target: T1, Adenosine receptor A1 (Homo sapiens); assay: Percent change in cAMP content of CHO (Chinese hamster ovary) cells expressing human Adenosine A1 receptor at 0.1 uM; format: functional, cell-based; outline: as §1
# [5] = target: T2, Adenosine receptor A3 (Homo sapiens) (UniProt P0DMS8); assay: Ability to displace the binding of [3H]-MRE 3008-F20 to the ligand binding site of CHO:hA3 (human Adenosine receptor) at concentration of 10 uM
# T2 sequence (whole entry): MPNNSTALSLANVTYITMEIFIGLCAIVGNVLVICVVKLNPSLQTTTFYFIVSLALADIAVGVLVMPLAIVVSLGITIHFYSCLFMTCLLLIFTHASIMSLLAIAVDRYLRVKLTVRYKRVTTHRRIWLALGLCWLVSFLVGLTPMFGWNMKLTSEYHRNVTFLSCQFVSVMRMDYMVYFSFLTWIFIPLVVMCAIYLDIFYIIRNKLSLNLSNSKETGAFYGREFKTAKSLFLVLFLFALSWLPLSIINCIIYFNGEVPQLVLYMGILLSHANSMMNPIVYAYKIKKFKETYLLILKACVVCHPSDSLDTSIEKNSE
# Outline: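 Assays used 2 nM [3H]MRE 3008F20 on CHO:hA3 membranes (100 µg protein, ADA-treated) for 150 min at 4 °C, in Tris-HCl with MgCl2 and 1 mM EDTA, pH 7.4, with compound from DMSO (1% final). Bound ligand was separated by filtration. Results are % displacement by 10 µM compound, ±STD, n = 3.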
# [6] = target: Adenosine receptor A2a (Homo sapiens) (UniProt P29274); assay: Ability to displace the binding of [3H]-ZM 241385, to the ligand binding site of CHO:hA2A (human Adenosine A2A receptor) at concentration of 10 uM
# Outline: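 CHO:hA2A membranes (100 µg protein, ADA-treated) were incubated with 2 nM [3H]ZM 241385 in Tris-HCl with MgCl2, pH 7.4, for 60 min at 4 °C, with compound from DMSO (1% final). Nonspecific binding was taken with 1 µM ZM241385. After filtration, results are % displacement by 10 µM compound, ±STD, n = 3.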
# [7] = target: T1, Adenosine receptor A1 (Homo sapiens); assay: Ability to displace the binding of [3H]DPCPX to the ligand binding site of CHO:hA1 (human Adenosine A1 receptor) at concentration of 10 uM
# Outline: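 Membranes came from hypotonic lysis of CHO:hA1 cells, a 100 000g pellet and ADA 2 U/mL treatment for 30 min at 37 °C. Membranes (100 µg protein) were incubated with 1 nM [3H]DPCPX in Tris-HCl pH 7.4 for 150 min at 25 °C, with compound added from DMSO (1% final). Nonspecific binding was taken with 1 µM DPCPX, and bound ligand was separated on GF/B filters.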
# Adenosine receptor A2a (Homo sapiens), sequence (P29274 whole entry): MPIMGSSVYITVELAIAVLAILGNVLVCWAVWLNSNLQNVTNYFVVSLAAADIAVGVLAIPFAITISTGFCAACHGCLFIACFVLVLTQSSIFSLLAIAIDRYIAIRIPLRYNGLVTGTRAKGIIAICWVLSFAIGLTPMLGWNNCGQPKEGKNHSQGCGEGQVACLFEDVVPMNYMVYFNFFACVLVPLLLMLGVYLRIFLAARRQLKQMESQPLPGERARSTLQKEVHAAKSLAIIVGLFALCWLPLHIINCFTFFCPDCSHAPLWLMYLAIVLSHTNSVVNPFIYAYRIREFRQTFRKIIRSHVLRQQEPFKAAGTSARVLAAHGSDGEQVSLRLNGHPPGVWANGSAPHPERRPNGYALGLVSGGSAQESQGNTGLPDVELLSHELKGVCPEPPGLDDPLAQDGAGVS
SMILES,Change [1],Change [2],Change [3],Change [4],inhibition [5],inhibition [6],inhibition [7]
Nc1sc2c(c1C(=O)c1ccc3ccccc3c1)CCN(Cc1cccc(Cl)c1)C2,-3%,9%,7%,-12%,,,
Nc1sc2c(c1C(=O)c1cccc3ccccc13)CCC(Cc1ccccc1)C2 (configuration not stated),-21%,-8%,-14%,-7%,,,
COc1ccc(C(=O)c2c(N)sc3c2CCC3)c2ccccc12,-35%,-6%,-8%,-3%,57%,-0%,19%
Cc1sc(N)c(C(=O)c2cc(C)c3cc(Cl)ccc3c2)c1C,-24%,-0%,-18%,-0%,-0%,-0%,4%
Nc1sc2c(c1C(=O)c1ccc3c(c1)Cc1ccccc1-3)CCCC2,3%,7%,7%,6%,,,
Nc1sc2c(c1C(=O)c1ccc3ccccc3c1)CCC(c1ccccc1)C2 (configuration not stated),33%,-8%,31%,5%,,,
Cc1ccc(C(=O)c2c(N)sc3c2CCC3)c2ccccc12,-48%,9%,-17%,4%,,,
Cc1sc(N)c(C(=O)c2cc(C)c3ccccc3c2)c1C,-22%,4%,-9%,-3%,,,
COc1ccc(C(=O)c2c(N)sc(C)c2C)c2ccccc12,-38%,9%,-5%,3%,,,
Nc1sc2c(c1C(=O)c1ccc3c(c1)Cc1ccccc1-3)CCN(Cc1ccccc1)C2,-1%,4%,8%,-7%,,,
Cc1cc(C(=O)c2c(N)sc3c2CCC3)cc2ccc(Cl)cc12,-17%,4%,-6%,-14%,,,
Nc1sc2c(c1C(=O)c1ccc3ccccc3c1)CCN(Cc1ccccc1)C2,-60%,-11%,-18%,-12%,22%,-0%,2.5%
COc1ccc(C2SCc3c(sc(N)c3C(=O)c3cccc4ccccc34)S2)cc1 (configuration not stated),6%,18%,4%,16%,,,
Cc1ccc(C(=O)c2c(N)sc3c2CCCC3)c2ccccc12,-45%,17%,-21%,13%,,,
Nc1sc2ccccc2c1C(=O)c1cccc2ccccc12,-37%,17%,1%,9%,19%,-0%,13.5%
Nc1sc2c(c1C(=O)c1ccc3ccccc3c1)CCN(Cc1cccnc1)C2,56%,-8%,41%,-12%,,,
Cc1ccc(C(=O)c2c(N)sc3c2CCN(Cc2ccccc2)C3)c2ccccc12,-34%,-0%,-13%,-7%,,,
Nc1sc2c(c1C(=O)c1ccc3ccccc3c1)CCN(Cc1ccccc1Cl)C2,-17%,-10%,-10%,-20%,,,
Cc1cc(C(=O)c2c(N)sc3c2CCN(Cc2ccccc2)C3)cc2ccccc12,-16%,-0%,-0%,2%,,,
Nc1sc2c(c1C(=O)c1ccc3ccccc3c1)CCN(Cc1ccc(Cl)cc1)C2,-6%,-6%,-21%,-8%,,,
Cc1cc(C(=O)c2c(N)sc3c2CCCC3)cc2ccccc12,-20%,-7%,-8%,-9%,,,

SMILES,Change [1],Change [2],Change [3],Change [4],inhibition [5],inhibition [6],inhibition [7]
Cc1sc(N)c(C(=O)c2ccc(Cl)c3ccccc23)c1C,-56%,12%,-47%,-18%,,,
Nc1sc2c(c1C(=O)c1ccc3ccccc3c1)CCN(Cc1ccc(F)cc1)C2,-8%,-11%,-2%,-9%,,,
Cc1sc(N)c(C(=O)c2ccc3ccccc3c2)c1C,-28%,-1%,-8%,-4%,-0%,-0%,-0%
Nc1sc2c(c1C(=O)c1ccc(Br)c3ccccc13)CCN(Cc1ccccc1)C2,-42%,18%,-12%,-5%,,,
Cc1cc(C(=O)c2c(N)sc3c2CCC3)cc2ccccc12,-34%,-0%,-13%,-7%,-0%,-0%,6%
COc1ccc(C(=O)c2c(N)sc3c2CCCC3)c2ccccc12,-17%,5%,-3%,5%,,,
Cc1sc(N)c(C(=O)c2ccc3c(c2)Cc2ccccc2-3)c1C,-19%,-4%,-10%,-17%,,,
Nc1sc2c(c1C(=O)c1ccc3c(c1)Cc1ccccc1-3)CCC2,-9%,-3%,-6%,-15%,,,
Cc1sc(N)c(C(=O)c2ccc(Br)c3ccccc23)c1C,-60%,-8%,-2%,-1%,,,
Nc1sc2c(c1C(=O)c1ccc3ccccc3c1)CCC(Cc1ccccc1)C2 (configuration not stated),28%,7%,-9%,10%,,,
COc1ccc(CN2CCc3c(sc(N)c3C(=O)c3ccc4ccccc4c3)C2)c(OC)c1OC,5%,-3%,-10%,-1%,,,
Nc1sc2c(c1C(=O)c1ccc(Cl)c3ccccc13)CCN(Cc1ccccc1)C2,-21%,3%,-7%,-1%,,,
Nc1sc2c(c1C(=O)c1cccc3ccccc13)CCN(Cc1ccccc1)C2,19%,-21%,-25%,-7%,,,
Cc1cc(C(=O)c2c(N)sc3c2CCCC3)cc2ccc(Cl)cc12,-13%,-0%,-11%,1%,,,
Cc1sc(N)c(C(=O)c2ccc(C)c3ccccc23)c1C,-51%,-5%,-32%,-8%,,,
Nc1sc2c(c1C(=O)c1ccc(I)c3ccccc13)CCN(Cc1ccccc1)C2,-13%,-6%,-6%,1%,,,
Nc1sc2c(c1C(=O)c1ccc3ccccc3c1)CCN(Cc1ccc([N+](=O)[O-])cc1)C2,26%,8%,26%,12%,,,
Cc1cc(C(=O)c2c(N)sc3c2CCN(Cc2ccccc2)C3)cc2ccc(Cl)cc12,-9%,-1%,-5%,1%,,,
Cc1sc(N)c(C(=O)c2ccc(I)c3ccccc23)c1C,-63%,-5%,-19%,-3%,,,
COc1ccc(C(=O)c2c(N)sc3c2CCN(Cc2ccccc2)C3)c2ccccc12,-12%,-0%,3%,11%,,,
